Source: ChEMBL document CHEMBL1151198, “A new antimalarial quassinoid from Simaba orinocensis” (J Nat Prod, 2004)
In brackets after ≈: the same amount, converted by molar mass. Activity calls are given as the source filed them. The rule behind the calls is not given here.

What was measured:
[1] = Inhibition of protein biosynthesis in mouse Krebs cells assessed as firefly luciferase activity at 2 uM after 1 hr by translation assay relative to control; type: functional
Procedure, shortened: (§1)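 In vitro Krebs cell translation system read by firefly and renilla luciferase. Compounds at 10 or 2 µM; anisomycin 10 µM as reference and 0.5% DMSO as vehicle control. Values are average luciferase activity relative to control.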

[2] = Inhibition of protein biosynthesis in mouse Krebs cells assessed as firefly luciferase activity at 10 uM after 1 hr by translation assay relative to control; type: functional; procedure, shortened: as §1
HeLa [3] = assay: Inhibition of translation in human HeLa cells at 2 uM by 35S-methionine metabolic labeling study; type: functional, cell-based
Vero = assay: Cytotoxicity against african green monkey kidney Vero cells; type: cell-based; settings: Chlorocebus sabaeus
HeLa [4] = assay: Inhibition of protein synthesis in human HeLa cells at 2 uM by [35S]methionine metabolic labeling study; type: functional
[5] = Inhibition of protein biosynthesis in mouse Krebs cells assessed as renilla luciferase activity at 2 uM after 1 hr by translation assay relative to control; type: functional; procedure, shortened: as §1
Leishmania donovani = assay: Antileishmanial activity against Leishmania donovani promastigotes after 48 hrs by alamar blue assay; type: functional, organism-based
[6] = Inhibition of protein biosynthesis in mouse Krebs cells assessed as renilla luciferase activity at 10 uM after 1 hr by translation assay relative to control; type: functional; procedure, shortened: as §1
Plasmodium falciparum [7] = assay: Antimalarial activity against chloroquine-sensitive Plasmodium falciparum D6 by LDH assay; type: functional, organism-based
HeLa [8] = assay: Inhibition of translation in human HeLa cells at 10 uM by 35S-methionine metabolic labeling study; type: functional, cell-based
HeLa [9] = assay: Inhibition of protein synthesis in human HeLa cells assessed as translation at 2 uM by [35S]methionine metabolic labeling study; type: functional; set-up: scale not given: the % may be the effect or the level left
Plasmodium falciparum [10] = assay: Antimalarial activity against chloroquine-resistant Plasmodium falciparum W2 by LDH assay; type: functional, organism-based
[11] = Selectivity index, ratio of IC50 for african green monkey (Cercopithecus aethiops) Vero cells to IC50 for chloroquine-resistant Plasmodium falciparum W2; type: toxicity, cell-based; settings: read-out: Ratio IC50
SK-MEL = assay: Cytotoxicity against human SK-MEL cells after 48 hrs by neutral red staining; type: functional, cell-based
Procedure, shortened: (§2)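 Human tumour lines: SK-MEL (malignant melanoma), KB (epidermal carcinoma), BT-549 (ductal carcinoma) and SK-OV-3 (ovary carcinoma). Compounds tested up to a maximum of 10 µg/mL, with doxorubicin as reference. IC50 given in µg/mL as mean ± SEM of three determinations.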

RAW264.7 [12] = assay: Inhibition of iNOS production in LPS-activated mouse RAW264.7 cells after 20 hrs; type: functional, cell-based; settings: RAW264.7, 20 h
Procedure, shortened: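 iNOS assay in RAW 264.7 cells, with L-NMMA, APDC and dexamethasone as reference inhibitors. IC50 in µg/mL, mean ± SEM of three determinations.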

[13] = target: Intercellular adhesion molecule (ICAM-1), Integrin alpha-L/beta-2 (Homo sapiens, UniProt P05107+P05362+P20701); assay: Inhibition of LFA1/ICAM1-mediated adhesion of HL60 cells to CHO-ICAM1 cells; type: cell-based, HL-60
Procedure, shortened: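 Secondary LFA-1/ICAM-1-mediated adhesion assay using HL-60 cells and CHO-ICAM-1 cells, with cytochalasin B as standard. IC50 in µg/mL, mean ± SEM of three determinations.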

HL-60 = assay: Cytotoxicity against human HL60 cells by XTT assay; type: cell-based
Procedure, shortened: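 XTT proliferation read-out combined with the primary assay for inhibitors of LFA-1/ICAM-1-mediated cell aggregation. IC50 in µg/mL, mean ± SEM of three determinations.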

SK-OV-3 = assay: Cytotoxicity against human SKOV3 cells after 48 hrs by neutral red staining; type: functional, cell-based; settings: SK-OV-3, 48 h; procedure, shortened: as §2
[14] = Specific index, ratio of IC50 for human HL60 cells to MIC for LFA1/ICAM1; type: functional, HL-60
Procedure, shortened: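 Index calculated as XTT-assay IC50 (µg/mL) divided by the MIC from the LFA-1/ICAM-1-mediated aggregation primary screen (µg/mL). XTT IC50 values are given as mean ± SEM of three determinations.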

RAW264.7 [15] = assay: Cytotoxicity against mouse RAW264.7 cells after 2 days by MTT assay; type: cell-based; settings: RAW264.7, 48 h
Procedure, shortened: (§3)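 MTT viability assay, run on CHO-ICAM-1 cells and, separately, on RAW 264.7 cells. IC50 in µg/mL, mean ± SEM of three determinations.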

[16] = Selectivity index, ratio of IC50 for african green monkey (Cercopithecus aethiops) Vero cells to IC50 for chloroquine-sensitive Plasmodium falciparum D6; type: toxicity, cell-based; settings: read-out: Ratio IC50
BT-549 = assay: Cytotoxicity against human BT549 cells after 48 hrs by neutral red staining; type: functional, cell-based; settings: BT-549, 48 h; procedure, shortened: as §2
KB = assay: Cytotoxicity against human KB cells after 48 hrs by neutral red staining; type: functional, cell-based; procedure, shortened: as §2
[17] = target: Intercellular adhesion molecule (ICAM-1), Integrin alpha-L/beta-2 (Homo sapiens) (UniProt P20701+P05362+P05107); assay: Inhibition of LFA1/ICAM1-mediated HL60 cell aggregation; type: cell-based; settings: HL-60
Procedure, shortened: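 Primary screen for LFA-1/ICAM-1-mediated cell aggregation run together with an XTT cell-proliferation read-out. Aggregation potency is reported as a minimum inhibitory concentration in µg/mL.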

CHO = assay: Cytotoxicity against CHO cells transfected with ICAM1 by MTT assay; type: cell-based; settings: Cricetulus griseus; procedure, shortened: as §3
[18] = Specific index, ratio of IC50 for mouse RAW264.7 to IC50 for iNOS production in mouse RAW264.7
Procedure, shortened: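 Index calculated as the MTT IC50 in RAW 264.7 cells divided by the iNOS IC50 in the same cells.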

[19] = Specific index, ratio of IC50 for CHO cells to IC50 for LFA1/ICAM1
Procedure, shortened: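 Ratio of the MTT IC50 against CHO-ICAM-1 cells to the IC50 from the secondary LFA-1/ICAM-1-mediated adhesion assay, in which HL-60 cells adhere to CHO-ICAM-1 cells. IC50 values are in µg/mL, as mean ± SEM of three determinations.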

Chain of Intercellular adhesion molecule (ICAM-1), Integrin alpha-L/beta-2 (P20701 whole entry): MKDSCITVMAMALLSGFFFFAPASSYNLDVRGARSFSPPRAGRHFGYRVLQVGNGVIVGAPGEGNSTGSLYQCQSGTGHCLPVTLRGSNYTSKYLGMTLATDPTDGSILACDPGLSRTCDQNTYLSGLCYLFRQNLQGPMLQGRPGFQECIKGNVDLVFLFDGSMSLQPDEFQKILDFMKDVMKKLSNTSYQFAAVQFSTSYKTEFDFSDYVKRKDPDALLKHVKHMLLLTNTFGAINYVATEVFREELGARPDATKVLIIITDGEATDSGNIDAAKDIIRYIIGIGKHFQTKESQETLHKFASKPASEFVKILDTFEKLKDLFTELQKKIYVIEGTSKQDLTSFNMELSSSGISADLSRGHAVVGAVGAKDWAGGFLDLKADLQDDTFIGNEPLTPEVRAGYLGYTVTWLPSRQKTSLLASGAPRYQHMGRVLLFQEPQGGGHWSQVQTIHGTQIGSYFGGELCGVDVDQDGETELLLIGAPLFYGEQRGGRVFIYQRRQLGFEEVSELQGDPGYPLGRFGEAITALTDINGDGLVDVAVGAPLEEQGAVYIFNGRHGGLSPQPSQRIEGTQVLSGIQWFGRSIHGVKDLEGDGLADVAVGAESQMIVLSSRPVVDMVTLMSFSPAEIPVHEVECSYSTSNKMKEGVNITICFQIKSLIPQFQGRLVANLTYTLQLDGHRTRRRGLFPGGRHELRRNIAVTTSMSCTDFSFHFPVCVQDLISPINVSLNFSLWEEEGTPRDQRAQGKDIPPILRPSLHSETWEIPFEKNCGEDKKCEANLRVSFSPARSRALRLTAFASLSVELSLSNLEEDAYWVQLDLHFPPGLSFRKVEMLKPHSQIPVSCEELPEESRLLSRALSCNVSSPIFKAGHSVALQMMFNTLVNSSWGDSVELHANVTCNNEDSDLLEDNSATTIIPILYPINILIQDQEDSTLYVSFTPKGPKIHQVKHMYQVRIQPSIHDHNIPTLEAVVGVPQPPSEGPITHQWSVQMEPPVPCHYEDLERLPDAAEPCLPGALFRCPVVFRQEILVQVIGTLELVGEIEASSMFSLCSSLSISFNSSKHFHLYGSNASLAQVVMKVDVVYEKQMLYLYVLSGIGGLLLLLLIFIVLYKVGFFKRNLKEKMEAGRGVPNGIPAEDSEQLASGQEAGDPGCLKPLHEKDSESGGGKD
Chain of Intercellular adhesion molecule (ICAM-1), Integrin alpha-L/beta-2 (P05362 whole entry): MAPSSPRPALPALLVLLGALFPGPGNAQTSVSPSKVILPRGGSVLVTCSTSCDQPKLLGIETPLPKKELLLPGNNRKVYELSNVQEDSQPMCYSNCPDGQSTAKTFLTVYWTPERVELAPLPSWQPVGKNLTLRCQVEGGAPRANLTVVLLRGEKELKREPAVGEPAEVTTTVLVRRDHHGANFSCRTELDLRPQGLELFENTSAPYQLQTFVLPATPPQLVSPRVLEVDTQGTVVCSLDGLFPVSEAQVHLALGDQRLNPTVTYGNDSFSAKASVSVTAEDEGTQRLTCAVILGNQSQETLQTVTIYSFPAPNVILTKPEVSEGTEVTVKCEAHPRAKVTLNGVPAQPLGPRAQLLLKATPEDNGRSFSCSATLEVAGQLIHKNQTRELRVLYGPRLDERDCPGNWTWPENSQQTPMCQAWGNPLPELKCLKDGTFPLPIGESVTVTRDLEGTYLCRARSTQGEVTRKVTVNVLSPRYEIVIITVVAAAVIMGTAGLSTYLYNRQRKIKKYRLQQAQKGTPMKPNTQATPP
Chain of Intercellular adhesion molecule (ICAM-1), Integrin alpha-L/beta-2 (P05107 whole entry): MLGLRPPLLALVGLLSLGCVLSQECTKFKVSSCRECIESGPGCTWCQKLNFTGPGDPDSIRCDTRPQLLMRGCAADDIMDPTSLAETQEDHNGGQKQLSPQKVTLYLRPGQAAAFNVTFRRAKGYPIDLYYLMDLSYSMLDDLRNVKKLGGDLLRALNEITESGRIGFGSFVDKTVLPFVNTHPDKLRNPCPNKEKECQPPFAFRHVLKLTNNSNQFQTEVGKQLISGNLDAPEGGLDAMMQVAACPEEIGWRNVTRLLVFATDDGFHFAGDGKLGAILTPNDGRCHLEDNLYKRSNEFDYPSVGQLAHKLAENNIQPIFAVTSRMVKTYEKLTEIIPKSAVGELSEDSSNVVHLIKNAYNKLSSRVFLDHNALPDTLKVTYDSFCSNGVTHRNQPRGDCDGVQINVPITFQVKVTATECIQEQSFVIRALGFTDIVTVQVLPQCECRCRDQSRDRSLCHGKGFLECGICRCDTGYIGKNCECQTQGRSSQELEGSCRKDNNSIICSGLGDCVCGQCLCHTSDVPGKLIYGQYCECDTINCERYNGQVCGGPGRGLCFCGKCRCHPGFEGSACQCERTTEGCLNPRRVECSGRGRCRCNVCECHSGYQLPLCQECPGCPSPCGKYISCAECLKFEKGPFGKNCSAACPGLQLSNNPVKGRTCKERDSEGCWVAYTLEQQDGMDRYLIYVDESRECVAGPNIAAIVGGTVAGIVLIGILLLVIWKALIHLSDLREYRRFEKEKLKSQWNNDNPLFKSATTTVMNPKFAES

SMILES | Activity [1] | Activity [2] | IC50 (Vero) | inhibition at 2 µM (HeLa [4]) | Activity [5] | IC50 (Leishmania donovani) | IC90 (Leishmania donovani) | Activity [6] | IC50 (Plasmodium falciparum [7]) | Activity (HeLa [8]) | Activity (HeLa [9]) | IC50 (Plasmodium falciparum [10]) | selectivity ratio [11] | IC50 (RAW264.7 [12]) | IC50 [13] | IC50 (HL-60) | Ratio [14] | IC50 (RAW264.7 [15]) | selectivity ratio [16] | Ratio [18] | further results
CC[C@@H](C)C(=O)O[C@H]1C(=O)O[C@@H]2C[C@H]3C(C)=C[C@H](OC(C)=O)[C@@H](OC(C)=O)[C@]3(C)[C@H]3[C@@H](O)[C@@H](OC(C)=O)[C@]4(C)OC[C@]32[C@@H]14 | 0.87 | 1.02 | 10 µg/mL (≈ 16.5 µM) | 0% | 1.14 | > 50 µg/mL | > 50 µg/mL | 1.03 | > 4.76 µg/mL | inactive | 100% | > 4.76 µg/mL |  |  |  |  |  |  |  |  | Activity (HeLa [3]): inactive
CC[C@@H](C)C(=O)O[C@H]1C(=O)O[C@@H]2C[C@H]3C(C)=C[C@H](O)[C@@H](O)[C@]3(C)[C@H]3[C@@H](O)[C@@H](O)[C@]4(C)OC[C@]32[C@@H]14 | 0.35 | 0.05 | 10 µg/mL (≈ 20.8 µM) | 96.5% | 0.57 | 25 µg/mL (≈ 52 µM) | > 50 µg/mL | 0.09 | 0.00327 µg/mL (≈ 0.0068 µM) | Active | 3.5% | 0.00853 µg/mL (≈ 0.0178 µM) | 1180 | 6.5 µg/mL (≈ 13.5 µM) | > 52 µM | 0.7 µg/mL (≈ 1.46 µM) | 2.7 | 4.2 µg/mL (≈ 8.74 µM) | 3060 | 0.6 | IC50 (SK-MEL): 1.9 µg/mL (≈ 3.95 µM); IC50 (SK-OV-3): 0.8 µg/mL (≈ 1.66 µM); IC50 (BT-549): 1.7 µg/mL (≈ 3.54 µM); IC50 (KB): 1.9 µg/mL (≈ 3.95 µM); MIC [17]: 0.26 µg/mL (≈ 0.541 µM); IC50 (CHO): 2.5 µg/mL (≈ 5.2 µM)
C[C@@H]1[C@H](O)[C@@H](C)/C=C/C=C/C=C/C=C/C=C/C=C/C=C/[C@H](O[C@@H]2O[C@H](C)[C@@H](O)[C@H](N)[C@@H]2O)C[C@@H]2O[C@](O)(C[C@@H](O)C[C@@H](O)[C@H](O)CC[C@@H](O)C[C@@H](O)CC(=O)O[C@H]1C)C[C@H](O)[C@H]2C(=O)O [AMPHOTERICIN B] |  |  |  |  |  | 1.1 µg/mL (≈ 1.19 µM) | 2.1 µg/mL (≈ 2.27 µM) |  |  |  |  |  |  |  |  |  |  |  |  |  | 
C[C@@H]1CC[C@H]2[C@@H](C)C(=O)O[C@@H]3O[C@@]4(C)CC[C@@H]1[C@]32OO4 [ARTEMISININ] |  |  | > 10 µg/mL |  |  | 36 µg/mL (≈ 128 µM) | > 50 µg/mL |  |  |  |  | 0.0085 µg/mL (≈ 0.0301 µM) | > 1180 |  |  |  |  |  | > 699 |  | 
CCN(CC)CCCC(C)Nc1ccnc2cc(Cl)ccc12 (configuration not stated) [CHLOROQUINE] |  |  | > 10 µg/mL |  |  |  |  |  |  |  |  |  |  |  |  |  |  |  |  |  | 
C=C1[C@@H](C)[C@H]2[C@H](Cc3ccccc3)NC(=O)[C@]23OC(=O)/C=C/[C@H](O)CCC[C@@H](C)C/C=C/[C@H]3[C@@H]1O [CYTOCHALASIN B] |  |  |  |  |  |  |  |  |  |  |  |  |  | 5.6 µg/mL (≈ 11.7 µM) | 14.8 µM | 40 µg/mL (≈ 83.4 µM) | 17.2 | 6.5 µg/mL (≈ 13.6 µM) |  | 1.1 | Ratio [19]: 0.04; MIC [17]: 2.3 µg/mL (≈ 4.8 µM); IC50 (CHO): 0.26 µg/mL (≈ 0.542 µM)
C[C@@H]1C[C@H]2[C@@H]3CCC4=CC(=O)C=C[C@]4(C)[C@@]3(F)[C@@H](O)C[C@]2(C)[C@@]1(O)C(=O)CO [DEXAMETHASONE] |  |  |  |  |  |  |  |  |  |  |  |  |  | 36 µg/mL (≈ 91.7 µM) |  |  |  | > 25 µg/mL |  | 0.69 | 
N.S=C(S)N1CCCC1 [PYRROLIDINE DITHIOCARBAMIC ACID, AMMONIUM SALT] |  |  |  |  |  |  |  |  |  |  |  |  |  | 21 µg/mL |  |  |  | < 0.4 µg/mL |  | <0.02 | 
N=C(N)c1ccc(OCCCCCOc2ccc(C(=N)N)cc2)cc1 [PENTAMIDINE] |  |  |  |  |  | 1.6 µg/mL (≈ 4.7 µM) | 3.5 µg/mL (≈ 10.3 µM) |  |  |  |  |  |  |  |  |  |  |  |  |  | 
CC[C@@H](C)C(=O)O[C@H]1C(=O)O[C@@H]2C[C@H]3C(C)=CC(=O)[C@@H](O)[C@]3(C)[C@H]3[C@@H](OC(C)=O)[C@H](OC(C)=O)[C@]4(C)OC[C@]32[C@@H]14 | 1.34 | 0.42 | > 23.8 µg/mL | 0% | 0.87 | > 50 µg/mL | > 50 µg/mL | 0.52 | 3.2 µg/mL (≈ 5.69 µM) | inactive | 100% | 1.7 µg/mL (≈ 3.02 µM) | > 14 | 23 µg/mL (≈ 40.9 µM) | > 44.4 µM | 40 µg/mL (≈ 71.1 µM) | 1.9 | 24 µg/mL (≈ 42.7 µM) | > 7.4 | 1 | Activity (HeLa [3]): inactive; IC50 (SK-MEL): > 10 µg/mL; IC50 (SK-OV-3): > 10 µg/mL; IC50 (BT-549): > 10 µg/mL; IC50 (KB): > 10 µg/mL; MIC [17]: 20.8 µg/mL (≈ 37 µM); IC50 (CHO): 39 µg/mL (≈ 69.3 µM)
